Where a name gives a salt, the structure may show the parent alone. Read-outs that look alike come from different tables or passages of the source. Some results are limits rather than exact numbers.

Data set [1] in a line: Hydrolysis in pH 7.4 phosphate buffer. In kind it is physicochemical. Summed up:
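Test compound (200 mM DMSO stock) in 10 mM phosphate buffer, pH 7.4, at 37 °C. Sampled at 0, 5, 10, 30, 60 and 120 min, quenched in 0.1% TFA, HPLC. Pseudo-first-order k from ln(remaining) vs time; t1/2=0.693/k; triplicate.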

Data set [2] in a line: Hydrolysis in pH 6.0 uptake buffer. The note with it: 37 °C, * no area decrease detected in HPLC after 2 h, ** less than 5% decrease after 2 h. Format: physicochemical.
In data set [3] the test system is HeLa/hPEPT1 cells. Put plainly: Direct uptake in HeLa/hPEPT1 cells. The following applies: for remaining in donor solution after 1 h: direct uptake study, HeLa/hPEPT1 and normal HeLa cells. Format: cell-based, human. Summed up: (§1)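 HeLa cells grown 5 days in 12-well plates; the hPEPT1 set was infected with hPEPT1 adenovirus 3 days before, and uninfected HeLa served as control. After a wash and 15 min preincubation in uptake buffer (pH 6.0, MES) at 37 °C, cells took 1 mM test compound for 60 min at 37 °C. Then washed ice-cold, sonicated, TFA-precipitated (7% final), HPLC; protein measured by DC assay; triplicate.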

Data set [4] deals with Caco-2 cell homogenates. Description: Hydrolysis in Caco-2 cell homogenates. Format: in vitro ADME. The following applies: 500 μg/mL protein, 37 °C; * no area decrease detected in HPLC after 2 h.
The test system of data set [5] is HeLa cell homogenates. Put plainly: Hydrolysis in HeLa cell homogenates. Format: in vitro ADME. The following applies: 500 μg/mL protein, 37 °C; * no area decrease detected in HPLC after 2 h.
The test system of data set [6] is rat jejunum. Description: In situ single-pass rat jejunum perfusion. In kind it is in vivo. The note with it: 0.1 mM, pH 6.5, compared to co-perfused metoprolol; result in words (Figure 3). Summed up:
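Male Wistar rats, 250–280 g, fasted 12–18 h, anesthetized i.m. with ketamine-xylazine; ~10 cm jejunal segment cannulated in situ at 37 °C. Perfused at 0.2 mL/min with pH 6.5 MES buffer containing 0.1 mM test compound, 0.4 mg/mL metoprolol and phenol red. Samples every 10 min for 1 h after 1 h steady state; HPLC. […], outlet corrected by phenol red; n=4.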

Data set [7] addresses T1, hPEPT1 (Homo sapiens, UniProt P46059).
T1 sequence (P46059 1-708): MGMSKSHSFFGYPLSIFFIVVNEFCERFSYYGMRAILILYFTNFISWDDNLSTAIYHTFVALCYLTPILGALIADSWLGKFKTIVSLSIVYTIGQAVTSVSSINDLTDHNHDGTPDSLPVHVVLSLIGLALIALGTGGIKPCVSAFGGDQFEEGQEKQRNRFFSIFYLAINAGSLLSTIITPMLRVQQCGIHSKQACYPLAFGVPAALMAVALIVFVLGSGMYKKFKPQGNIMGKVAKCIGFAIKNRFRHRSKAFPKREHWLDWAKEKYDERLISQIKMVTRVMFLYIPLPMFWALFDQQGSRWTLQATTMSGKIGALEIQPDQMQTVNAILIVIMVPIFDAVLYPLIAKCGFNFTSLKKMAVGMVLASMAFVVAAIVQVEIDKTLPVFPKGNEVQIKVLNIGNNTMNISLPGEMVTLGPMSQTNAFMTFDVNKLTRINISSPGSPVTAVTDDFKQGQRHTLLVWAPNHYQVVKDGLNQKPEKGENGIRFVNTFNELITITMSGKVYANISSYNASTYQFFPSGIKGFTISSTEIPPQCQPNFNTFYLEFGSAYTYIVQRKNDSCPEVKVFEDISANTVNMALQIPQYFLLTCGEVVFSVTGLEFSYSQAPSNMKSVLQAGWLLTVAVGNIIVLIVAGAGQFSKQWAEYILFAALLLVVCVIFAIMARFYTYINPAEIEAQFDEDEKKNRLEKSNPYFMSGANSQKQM
Description: [3H]Gly-Sar uptake inhibition in HeLa/hPEPT1 cells. Format: cell-based. Summed up:
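HeLa cells infected with hPEPT1 adenovirus 3 days before assay. Incubated 30 min at 37 °C in pH 6.0 MES uptake buffer with 10 μM Gly-Sar (0.1 μM [3H]) plus 0.05–5 mM test compound. Washed three times ice-cold, lysed in 0.1% SDS, scintillation counted. IC50 by nonlinear fitting; n=4.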

Data set [8] deals with Caco-2 monolayers. Put plainly: Caco-2 monolayer permeability study. In kind it is in vitro ADME. The following applies: for Apparent apical-to-basolateral permeability coefficient (Papp): 200 μM, apical pH 6.0, basolateral pH 7.5, result in words (Figure 1). The method in brief: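 Caco-2 cells grown on collagen-coated 3.0 μm-pore transwell inserts and used 22–23 days post-seeding; TEER checked before and after. After 15 min preincubation at 37 °C, apical MES buffer (pH 6.0) replaced with 200 μM test compound, basolateral HEPES buffer (pH 7.5). Basolateral aliquots taken at set intervals and replaced with fresh buffer; HPLC. Papp=(1/C0A)(dQ/dt), steady-state rate; triplicate.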

For data set [9] the following is noted: cited from earlier work.
Data set [10] deals with HeLa cells. Put plainly: Direct uptake in normal HeLa cells. In kind it is cell-based. The note with it: 1 mM test compound, pH 6.0, 60 min. Summed up:
as §1

Substrate in data set [11]: CC(C)[C@H](N)C(=O)OCCOCn1cnc2c(=O)[nH]c(N)nc21
Description: hVACVase-mediated hydrolysis. In kind it is biochemical, human. The note with it: other: recombinant hVACVase, 50 mM HEPES pH 7.4, 37 °C.

Substrate in data set [12]: NC(N)=Nc1cccc(COC(=O)[C@@H](N)Cc2ccccc2)c1
Put plainly: hVACVase-mediated hydrolysis. The note with it: other: recombinant hVACVase, 50 mM HEPES pH 7.4, 37 °C. Format: biochemical, human.

Substrate in data set [13]: CC[C@H](C)[C@H](N)C(=O)OCc1cccc(N=C(N)N)c1
Put plainly: hVACVase-mediated hydrolysis. Format: biochemical, human. The following applies: other: recombinant hVACVase, 50 mM HEPES pH 7.4, 37 °C.

Substrate in data set [14]: CC(C)[C@H](N)C(=O)OCc1cccc(NC(=N)N)c1
Description: hVACVase-mediated hydrolysis. Format: biochemical, human. The following applies: other: recombinant hVACVase, 50 mM HEPES pH 7.4, 37 °C.

As to `N=C(N)Nc1cccc(CO)c1` [3-HPG, [3-(hydroxymethyl)phenyl]guanidine], in [1] (10 mM phosphate buffer pH 7.4, 37 °C, * no area decrease detected in HPLC after 2 h), the “Half-lives, pH 7.4 buffer” value is recorded as “stable ^*”. Besides, in data set [2], the “Half-lives, pH 6 buffer” value was “stable ^*”. In addition, the “remaining in donor solution after 1 h” value in data set [3] was greater than 95%. Moreover, in data set [4], the “Half-lives, Caco-2 cell homogenates” value is given as “stable ^*”. Moreover, the “Half-lives, HeLa cell homogenates” value in data set [5] is listed as “stable ^*”. For the same molecule, in data set [6], the “Effective permeability (Peff), rat jejunum” value is on record as “very low”.

The molecule `CC[C@H](C)[C@H](N)C(=O)OCc1ccccc1` [Ile-OBz, L-Isoleucine benzyl ester 4-toluenesulfonate salt] had an IC50 in data set [7] of 1050 ± 130 µM.

As for `NC(N)=Nc1cccc(COC(=O)[C@@H](N)Cc2ccccc2)c1` [Phe-3-HPG, L-Phenylalnine [3-[(aminoiminomethyl)amino]phenyl]methyl ester], in data set [8], the “Apparent apical-to-basolateral permeability coefficient (Papp)” value is listed as “didn’t show significantly different permeability than 3-HPG”. Moreover, the “Half-lives, pH 6 buffer” value in data set [2] is “stable ^**”. In addition, the “remaining in donor solution after 1 h” value in [3] was greater than 80%.

In [7], `N[C@@H](Cc1ccccc1)C(=O)OCc1ccccc1` [Phe-OBz, L-phenylalanine benzyl ester hydrochloride] displayed an IC50 greater than 3000 µM.

In the case of `CC(C)[C@H](N)C(=O)OCc1ccccc1` [Val-OBz, L-valine benzyl ester hydrochloride], in data set [7], the IC50 came to 390 ± 40 µM.

Consider `CC1CNc2c(cccc2S(=O)(=O)N[C@@H](CCCNC(=N)N)C(=O)N2CC[C@@H](C)C[C@@H]2C(=O)O)C1` (stereo partly drawn) [argatroban], for which the oral bioavailability entry in data set [9] (in vivo, po) is given as “low oral bioavailability”.

Regarding `CC(C)[C@H](N)C(=O)OCCOCn1cnc2c(=O)nc(N)[nH]c21` [valacyclovir], the oral bioavailability entry in data set [9] is on record as “more than 50%”. The molecule further came in with a half-life at 200 µM in data set [1] (phosphate buffer, pH 7.4) of 13.8 ± 0.417 h. For the same molecule, the “uptake, HeLa cells” value in data set [10] was less than 0.2 nmol/mg in 60 min. Also, the “Half-lives, pH 6 buffer” value in [2] was “stable ^*”. In data set [3], the “remaining in donor solution after 1 h” value is given as greater than 95%. Also, the hPEPT1/control in data set [3] (ratio of uptake in HeLa/hPEPT1 cells to uptake in normal HeLa cells (fold)) is greater than 25.

Take `CC(C)[C@H](N)C(=O)OCC(CO)OCn1cnc2c(=O)nc(N)[nH]c21` (stereo partly drawn) [valganciclovir]: the oral bioavailability result in data set [9] is “more than 50%”.

With `CC(=O)N[C@H]1[C@H]([C@H](O)[C@H](O)CO)OC(C(=O)O)=C[C@@H]1N=C(N)N` [zanamivir], the oral bioavailability result in [9] (result in words) is reported as “low oral bioavailability”.

As to “D-Valine [3-[(aminoiminomethyl)amino]phenyl]methyl ester [D-Val-3-HPG]”, the “Apparent apical-to-basolateral permeability coefficient (Papp)” value in data set [8] is reported as “no transport”. Moreover, the “Stability in apical side during Caco-2 permeability study” value in data set [8] (percentage of ester form in donor solution at 120 min) was determined as 98.8 ± 0.1%.

B1: hVACVase (Homo sapiens) (protein)
chain: SVTSAKVAVNGVQLHYQQTGEGDHAVLLLPGMLGSGETDFGPQLKNLNKKLFTVVAWDPRGYGHSRPPDRDFPADFFERDAKDAVDLMKALKFKKVSLLGWSDGGITALIAAAKYPSYIHKMVIWGANAYVTDEDSMIYEGIRDVSKWSERTRKPLEALYGYDYFARTCEKWVDGIRQFKHLPDGNICRHLLPRVQCPALIVHGEKDPLVPRFHADFIHKHVKGSRLHLMPEGKHNLHLRFADEFNKLAEDFLQ
As to B1, in data set [11], the Km came out at 68 ± 4 µM, the Vmax worked out at 120 µmol/min/mg, the kcat was 58 ± 1 s⁻¹ and the kcat/Km is 850000 ± 66000 M⁻¹ s⁻¹. Further, in data set [12], the Km was determined as 207 ± 16 µM, the Vmax came to 718 µmol/min/mg, the kcat stood at 345 ± 8 s⁻¹ and the kcat/Km was determined as 1.66e+06 ± 160000 M⁻¹ s⁻¹. In data set [13], the Km was 9.0 ± 1.2 µM, the Vmax was 30 µmol/min/mg, the kcat is 14 ± 1 s⁻¹ and the kcat/Km came to 1.58e+06 ± 260000 M⁻¹ s⁻¹. In [14], the Km was found to be 46 ± 5 µM, the Vmax amounted to 321 µmol/min/mg, the kcat worked out at 154 ± 4 s⁻¹ and the kcat/Km was 3.37e+06 ± 460000 M⁻¹ s⁻¹.

These data come from PMC3304101 (Journal of Medicinal Chemistry, 2010).
